Assay results taken from ChEMBL document CHEMBL5661979, “Pharmacological inhibition of BMK1 suppresses tumor growth through promyelocytic leukemia protein” (Cancer Cell, 2010).

Legend:
[1] = target: Ribosomal protein S6 kinase alpha-1 (Homo sapiens, UniProt Q15418); experiment: Inhibition of RSK1 domain 2 K1 site in human HeLa cells lysate at 10 uM pre incubated for 15 mins followed by ADP acyl phosphate probe addition and measured after 10 mins by LC-MS/MS analysis relative to control; assay type: subcellular; conditions: time 25.0 min
[2] = Inhibition of MSK1/2 in human HeLa cells lysate at 10 uM pre incubated for 15 mins followed by ADP acyl phosphate probe addition and measured after 10 mins by LC-MS/MS analysis relative to control; conditions: 25 min, condition cancer
[3] = target: T1, Dual specificity mitogen-activated protein kinase kinase 5 (Homo sapiens) (UniProt Q13163); experiment: Inhibition of MAP2K5 in human HeLa cells lysate at 10 uM pre incubated for 15 mins followed by ADP acyl phosphate probe addition and measured after 10 mins by LC-MS/MS analysis relative to control; assay type: subcellular; conditions: time 25.0 min
T1 sequence (whole entry): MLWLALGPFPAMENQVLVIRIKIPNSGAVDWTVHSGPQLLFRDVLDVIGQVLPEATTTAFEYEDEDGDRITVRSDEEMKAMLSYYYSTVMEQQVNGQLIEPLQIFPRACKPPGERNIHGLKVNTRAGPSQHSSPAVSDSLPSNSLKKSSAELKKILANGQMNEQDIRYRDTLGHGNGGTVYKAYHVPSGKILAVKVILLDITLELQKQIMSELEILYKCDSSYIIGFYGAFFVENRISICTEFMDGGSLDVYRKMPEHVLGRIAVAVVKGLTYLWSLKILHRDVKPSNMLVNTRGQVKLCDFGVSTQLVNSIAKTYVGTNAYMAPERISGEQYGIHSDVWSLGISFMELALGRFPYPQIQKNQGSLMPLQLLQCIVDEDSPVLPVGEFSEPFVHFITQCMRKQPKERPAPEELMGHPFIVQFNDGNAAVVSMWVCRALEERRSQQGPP

[4] = target: Interleukin-1 receptor-associated kinase 1 (Homo sapiens, UniProt P51617); experiment: Inhibition of IRAK1 in human HeLa cells lysate at 50 uM pre incubated for 15 mins followed by ATP acyl phosphate probe addition and measured after 10 mins by LC-MS/MS analysis relative to control; assay type: subcellular; conditions: time 25.0 min
[5] = target: Cyclin-dependent kinase 7 (Homo sapiens, UniProt P50613); experiment: Inhibition of CDK7 in human HeLa cells lysate pre incubated for 15 mins followed by ATP acyl phosphate probe addition and measured after 10 mins by LC-MS/MS analysis; assay type: subcellular
In short: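 KiNativ profiling in HeLa lysate (5 mg/mL total protein). Lysate incubated 15 min with inhibitor at 50, 10, 2, 0.8 or 0 μM. ATP or ADP acylphosphate probe then added (5 μM final) and reacted 10 min. Reaction stopped with urea and analysed by targeted MS, using up to four fragment ions per kinase peptide-probe conjugate. % inhibition taken against untreated lysate. Run in duplicate.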

[6] = target: Serine/threonine-protein kinase 16 (Homo sapiens, UniProt O75716); experiment: Inhibition of MPSK1 in human HeLa cells lysate pre incubated for 15 mins followed by ATP acyl phosphate probe addition and measured after 10 mins by LC-MS/MS analysis; assay type: subcellular
[7] = AUCinfinity in Sprague-Dawley rat at 1 mg/kg, iv measured up to 8 hrs by LC-MS/MS analysis; assay type: ADME, organism-based; conditions: in vivo
In short: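 Sprague-Dawley rats given one intravenous dose or one oral dose of 2 mg/kg. Plasma drug concentrations were followed over time, with samples taken out to 8 hr after dosing. PK parameters (clearance, volume of distribution, half-life, oral bioavailability, Cmax) were calculated from these concentration–time data.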

[8] = target: T2, Serine/threonine-protein kinase 4 (Homo sapiens) (UniProt Q13043); experiment: Inhibition of MST1 in human HeLa cells lysate at 50 uM pre incubated for 15 mins followed by ADP acyl phosphate probe addition and measured after 10 mins by LC-MS/MS analysis relative to control; assay type: subcellular; conditions: time 25.0 min
T2 sequence (whole entry): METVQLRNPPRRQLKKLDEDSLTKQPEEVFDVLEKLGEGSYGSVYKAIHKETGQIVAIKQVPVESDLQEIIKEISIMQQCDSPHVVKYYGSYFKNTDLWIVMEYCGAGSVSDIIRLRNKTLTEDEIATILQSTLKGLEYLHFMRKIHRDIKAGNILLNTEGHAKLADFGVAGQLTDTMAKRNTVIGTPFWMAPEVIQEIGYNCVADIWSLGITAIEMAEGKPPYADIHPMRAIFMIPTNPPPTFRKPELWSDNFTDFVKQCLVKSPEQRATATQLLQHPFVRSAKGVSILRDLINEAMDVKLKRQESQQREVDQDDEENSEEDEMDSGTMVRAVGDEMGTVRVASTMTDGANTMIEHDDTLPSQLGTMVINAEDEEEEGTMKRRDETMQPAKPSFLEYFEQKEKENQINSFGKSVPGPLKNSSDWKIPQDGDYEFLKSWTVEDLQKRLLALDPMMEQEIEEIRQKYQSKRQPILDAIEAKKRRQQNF

[9] = target: Glycogen synthase kinase-3 alpha (Homo sapiens, UniProt P49840); experiment: Inhibition of GSK3A in human HeLa cells lysate pre incubated for 15 mins followed by ATP acyl phosphate probe addition and measured after 10 mins by LC-MS/MS analysis; assay type: subcellular
Chain of Glycogen synthase kinase-3 alpha (P49840 whole entry): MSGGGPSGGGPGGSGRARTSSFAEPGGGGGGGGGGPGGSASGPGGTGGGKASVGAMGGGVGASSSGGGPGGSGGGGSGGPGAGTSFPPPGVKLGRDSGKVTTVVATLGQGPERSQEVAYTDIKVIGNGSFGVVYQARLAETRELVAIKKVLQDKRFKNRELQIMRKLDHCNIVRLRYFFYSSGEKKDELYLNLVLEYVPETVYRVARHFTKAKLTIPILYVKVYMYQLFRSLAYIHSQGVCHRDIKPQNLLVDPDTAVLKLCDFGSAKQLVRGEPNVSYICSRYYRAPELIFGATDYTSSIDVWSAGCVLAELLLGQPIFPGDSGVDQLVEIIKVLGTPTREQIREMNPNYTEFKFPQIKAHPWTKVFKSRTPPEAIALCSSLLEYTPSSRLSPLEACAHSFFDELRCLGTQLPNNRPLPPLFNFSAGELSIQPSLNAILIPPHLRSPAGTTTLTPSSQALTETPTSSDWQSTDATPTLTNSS

Chain of Serine/threonine-protein kinase 16 (O75716 whole entry): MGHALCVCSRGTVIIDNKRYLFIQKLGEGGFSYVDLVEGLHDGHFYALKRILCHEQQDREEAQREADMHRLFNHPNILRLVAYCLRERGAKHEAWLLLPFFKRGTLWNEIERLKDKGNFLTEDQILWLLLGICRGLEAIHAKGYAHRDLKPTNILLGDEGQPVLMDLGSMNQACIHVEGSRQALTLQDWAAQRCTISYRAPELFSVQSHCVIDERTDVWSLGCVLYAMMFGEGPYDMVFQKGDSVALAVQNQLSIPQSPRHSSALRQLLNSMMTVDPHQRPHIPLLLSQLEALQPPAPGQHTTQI
Chain of Ribosomal protein S6 kinase alpha-1 (Q15418 whole entry, the tested form may be a part): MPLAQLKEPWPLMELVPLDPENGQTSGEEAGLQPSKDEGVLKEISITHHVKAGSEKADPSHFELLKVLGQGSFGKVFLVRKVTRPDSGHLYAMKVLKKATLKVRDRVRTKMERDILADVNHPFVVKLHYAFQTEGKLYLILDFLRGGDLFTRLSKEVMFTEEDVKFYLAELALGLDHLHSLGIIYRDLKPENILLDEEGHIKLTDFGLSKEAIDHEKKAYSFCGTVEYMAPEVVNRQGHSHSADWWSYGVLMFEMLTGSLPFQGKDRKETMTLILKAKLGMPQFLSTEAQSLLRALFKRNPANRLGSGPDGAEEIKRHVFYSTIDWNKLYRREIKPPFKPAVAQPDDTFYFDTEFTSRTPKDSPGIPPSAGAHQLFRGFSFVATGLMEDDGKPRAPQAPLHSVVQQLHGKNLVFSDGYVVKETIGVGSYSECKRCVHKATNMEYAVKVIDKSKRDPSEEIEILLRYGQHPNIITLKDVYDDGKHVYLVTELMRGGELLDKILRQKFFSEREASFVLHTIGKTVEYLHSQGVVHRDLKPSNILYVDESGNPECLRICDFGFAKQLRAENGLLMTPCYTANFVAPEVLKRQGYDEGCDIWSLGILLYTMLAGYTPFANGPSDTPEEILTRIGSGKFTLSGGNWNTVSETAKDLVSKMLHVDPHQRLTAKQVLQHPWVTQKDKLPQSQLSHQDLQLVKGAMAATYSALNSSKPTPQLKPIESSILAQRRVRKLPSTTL
Chain of Cyclin-dependent kinase 7 (P50613 whole entry, the tested form may be a part): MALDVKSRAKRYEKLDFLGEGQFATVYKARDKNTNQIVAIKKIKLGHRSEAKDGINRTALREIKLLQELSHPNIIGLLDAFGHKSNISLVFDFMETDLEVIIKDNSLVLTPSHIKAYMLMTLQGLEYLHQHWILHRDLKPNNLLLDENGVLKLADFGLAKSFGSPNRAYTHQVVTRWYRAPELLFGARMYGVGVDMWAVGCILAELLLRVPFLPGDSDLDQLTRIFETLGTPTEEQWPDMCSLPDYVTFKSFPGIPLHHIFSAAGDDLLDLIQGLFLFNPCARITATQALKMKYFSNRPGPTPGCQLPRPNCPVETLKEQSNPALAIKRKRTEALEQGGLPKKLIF
Chain of Interleukin-1 receptor-associated kinase 1 (P51617 whole entry, looked up): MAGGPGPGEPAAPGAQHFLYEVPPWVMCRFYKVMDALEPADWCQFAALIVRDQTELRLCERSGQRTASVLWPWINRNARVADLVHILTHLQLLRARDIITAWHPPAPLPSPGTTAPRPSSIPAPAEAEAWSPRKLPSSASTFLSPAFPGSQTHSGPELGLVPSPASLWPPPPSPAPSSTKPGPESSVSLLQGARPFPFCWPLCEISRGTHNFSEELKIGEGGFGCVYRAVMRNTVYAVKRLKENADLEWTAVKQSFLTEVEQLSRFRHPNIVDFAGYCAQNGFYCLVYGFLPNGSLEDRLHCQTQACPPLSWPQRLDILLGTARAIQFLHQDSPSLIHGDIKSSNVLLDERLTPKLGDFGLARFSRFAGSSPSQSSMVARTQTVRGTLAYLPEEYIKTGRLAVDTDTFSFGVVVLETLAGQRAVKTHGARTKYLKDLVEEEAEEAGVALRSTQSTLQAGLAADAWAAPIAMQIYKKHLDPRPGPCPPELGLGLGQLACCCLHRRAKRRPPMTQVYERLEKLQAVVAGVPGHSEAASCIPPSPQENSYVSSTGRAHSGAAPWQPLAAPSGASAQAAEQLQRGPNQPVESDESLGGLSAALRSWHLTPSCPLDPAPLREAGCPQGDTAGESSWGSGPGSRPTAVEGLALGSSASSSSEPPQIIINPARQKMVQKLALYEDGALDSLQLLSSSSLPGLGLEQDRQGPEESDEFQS

CCOc1cc(N2CCC(O)CC2)ccc1Nc1ncc2c(n1)N(C)c1ccccc1C(=O)N2C
inhibition [1]: 23.4%
inhibition at 10 µM [2]: 37.4%
inhibition [3]: -9.9%
inhibition [4]: -8.3%
IC50 [5]: > 50 µM
IC50 [6]: > 50 µM
AUC(0-inf) [7]: 1.39 µM·h
inhibition [8]: 10.2%
IC50 [9]: > 50 µM
